Reference: ChEMBL document CHEMBL2440040, “Synthesis of 4″-O-desosaminyl clarithromycin derivatives and their anti-bacterial activities” (2013)
Values after ≈ are worked out from the molar mass of the structure shown.

How the values were obtained:
Assay type in all cases: functional
Streptococcus pyogenes [1] = assay: Antibacterial activity against erythromycin-resistant Streptococcus pyogenes 11-2 by broth microdilution method
Streptococcus pneumoniae [2] = assay: Antibacterial activity against erythromycin-sensitive Streptococcus pneumoniae 12-1 by broth microdilution method
How it was run: (§1)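 Strains obtained from the Institute of Medicinal Biotechnology, Academy of Medical Sciences & Peking Union Medical College. MIC determined in vitro by broth microdilution following NCCLS recommendations.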

Streptococcus pneumoniae [3] = assay: Antibacterial activity against erythromycin-sensitive Streptococcus pneumoniae 12-14 by broth microdilution method; how it was run: as §1
[4] = tested on: Staphylococcus epidermidis; assay: Antibacterial activity against methicillin-sensitive Staphylococcus epidermidis 11-20 by broth microdilution method; how it was run: as §1
Streptococcus pneumoniae [5] = assay: Antibacterial activity against erythromycin-sensitive Streptococcus pneumoniae 12-8 by broth microdilution method; how it was run: as §1
[6] = tested on: Staphylococcus epidermidis; assay: Antibacterial activity against methicillin-sensitive Staphylococcus epidermidis 12-5 by broth microdilution method; how it was run: as §1
Staphylococcus aureus [7] = assay: Antibacterial activity against methicillin-sensitive Staphylococcus aureus ATCC 29213 by broth microdilution method; how it was run: as §1
Streptococcus pneumoniae [8] = assay: Antibacterial activity against erythromycin-sensitive Streptococcus pneumoniae 12-10 by broth microdilution method; how it was run: as §1
Staphylococcus aureus [9] = assay: Antibacterial activity against methicillin-resistant Staphylococcus aureus 12-31 by broth microdilution method
[10] = tested on: Staphylococcus epidermidis; assay: Antibacterial activity against methicillin-resistant Staphylococcus epidermidis 12-11 by broth microdilution method
Streptococcus pneumoniae [11] = assay: Antibacterial activity against erythromycin-resistant Streptococcus pneumoniae 12-6 by broth microdilution method
Staphylococcus aureus [12] = assay: Antibacterial activity against methicillin-sensitive Staphylococcus aureus 12-32 by broth microdilution method; how it was run: as §1
Streptococcus pneumoniae [13] = assay: Antibacterial activity against erythromycin-resistant Streptococcus pneumoniae 12-5 by broth microdilution method
Streptococcus pneumoniae [14] = assay: Antibacterial activity against erythromycin-sensitive Streptococcus pneumoniae 12-4 by broth microdilution method
[15] = tested on: Staphylococcus epidermidis; assay: Antibacterial activity against methicillin-sensitive Staphylococcus epidermidis ATCC 12228 by broth microdilution method; how it was run: as §1
[16] = tested on: Staphylococcus epidermidis; assay: Antibacterial activity against methicillin-resistant Staphylococcus epidermidis 12-4 by broth microdilution method
Streptococcus pyogenes [17] = assay: Antibacterial activity against erythromycin-sensitive Streptococcus pyogenes ATCC 19625 by broth microdilution method; how it was run: as §1

Row | Structure (SMILES) | MIC (Streptococcus pyogenes [1]) [µg/mL] | MIC (Streptococcus pneumoniae [2]) [µg/mL] | MIC (Streptococcus pneumoniae [3]) [µg/mL] | MIC [4] [µg/mL] | MIC (Streptococcus pneumoniae [5]) [µg/mL] | MIC [6] [µg/mL] | MIC (Staphylococcus aureus [7]) [µg/mL] | MIC (Streptococcus pneumoniae [8]) [µg/mL] | MIC (Staphylococcus aureus [9]) [µg/mL] | MIC [10] [µg/mL] | MIC (Streptococcus pneumoniae [11]) [µg/mL] | MIC (Staphylococcus aureus [12]) [µg/mL] | MIC (Streptococcus pneumoniae [13]) [µg/mL] | MIC (Streptococcus pneumoniae [14]) [µg/mL] | MIC [15] [µg/mL] | MIC [16] [µg/mL] | MIC (Streptococcus pyogenes [17]) [µg/mL]
1 | CC[C@H]1OC(=O)[C@H](C)[C@@H](O[C@H]2C[C@@](C)(OC)[C@@H](O[C@@H]3O[C@H](C)[C@@H](OCc4ccccc4)[C@H](N(C)C)[C@H]3OC(=O)c3ccccc3)[C@H](C)O2)[C@H](C)[C@@H](O[C@@H]2O[C@H](C)C[C@H](N(C)C)[C@H]2O)[C@@](C)(OC)C[C@@H](C)C(=O)[C@H](C)[C@H]2OC(=O)O[C@@]21C | > 32 | > 32 | > 32 | > 32 | 16 (≈ 14 µM) | > 32 | > 32 | > 32 | > 32 | > 32 | > 32 | > 32 | > 32 | > 32 | > 32 | > 32 | > 32
2 | CC[C@H]1OC(=O)[C@H](C)[C@@H](O[C@H]2C[C@@](C)(OC)[C@@H](O[C@@H]3O[C@H](C)[C@@H](OCc4ccccc4)[C@H](N(C)C)[C@H]3OC(=O)c3ccccc3)[C@H](C)O2)[C@H](C)[C@@H](O[C@@H]2O[C@H](C)C[C@H](N(C)C)[C@H]2O)[C@@](C)(OC)C[C@@H](C)C(=O)[C@H](C)[C@@H](O)[C@]1(C)O | > 32 | > 32 | 32 (≈ 28.7 µM) | > 32 | 2 (≈ 1.79 µM) | > 32 | > 32 | 16 (≈ 14.3 µM) | > 32 | > 32 | 32 (≈ 28.7 µM) | > 32 | 32 (≈ 28.7 µM) | 32 (≈ 28.7 µM) | > 32 | > 32 | > 32
3 | CC[C@H]1OC(=O)[C@H](C)[C@@H](O[C@H]2C[C@@](C)(OC)[C@@H](O[C@@H]3O[C@H](C)[C@@H](OCc4ccccc4)[C@H](N(C)C)[C@H]3O)[C@H](C)O2)[C@H](C)[C@@H](O[C@@H]2O[C@H](C)C[C@H](N(C)C)[C@H]2O)[C@@](C)(OC)C[C@@H](C)C(=O)[C@H](C)[C@@H](O)[C@]1(C)O | > 32 | 32 (≈ 31.6 µM) | 32 (≈ 31.6 µM) | > 32 | 32 (≈ 31.6 µM) | > 32 | > 32 | 32 (≈ 31.6 µM) | > 32 | > 32 | 32 (≈ 31.6 µM) | > 32 | 32 (≈ 31.6 µM) | 32 (≈ 31.6 µM) | > 32 | > 32 | 32 (≈ 31.6 µM)
4 | CC[C@H]1OC(=O)[C@H](C)[C@@H](O[C@H]2C[C@@](C)(OC)[C@@H](O[C@@H]3O[C@H](C)[C@@H](O)[C@H](N(C)C)[C@H]3OC(=O)c3ccccc3)[C@H](C)O2)[C@H](C)[C@@H](O[C@@H]2O[C@H](C)C[C@H](N(C)C)[C@H]2O)[C@@](C)(OC)C[C@@H](C)C(=O)[C@H](C)[C@@H](O)[C@]1(C)O | > 32 | > 32 | 16 (≈ 15.6 µM) | 32 (≈ 31.2 µM) | 4 (≈ 3.9 µM) | 32 (≈ 31.2 µM) | 16 (≈ 15.6 µM) | 16 (≈ 15.6 µM) | > 32 | 16 (≈ 15.6 µM) | > 32 | > 32 | 32 (≈ 31.2 µM) | 32 (≈ 31.2 µM) | > 32 | 16 (≈ 15.6 µM) | 8 (≈ 7.8 µM)
5 | CC[C@H]1OC(=O)[C@H](C)[C@@H](O[C@H]2C[C@@](C)(OC)[C@@H](O[C@@H]3O[C@H](C)[C@@H](O)[C@H](N(C)C)[C@H]3O)[C@H](C)O2)[C@H](C)[C@@H](O[C@@H]2O[C@H](C)C[C@H](N(C)C)[C@H]2O)[C@@](C)(OC)C[C@@H](C)C(=O)[C@H](C)[C@@H](O)[C@]1(C)O | > 32 | 2 (≈ 2.17 µM) | 4 (≈ 4.34 µM) | 8 (≈ 8.68 µM) | 2 (≈ 2.17 µM) | 16 (≈ 17.4 µM) | 4 (≈ 4.34 µM) | 2 (≈ 2.17 µM) | > 32 | 2 (≈ 2.17 µM) | 32 (≈ 34.7 µM) | 16 (≈ 17.4 µM) | 16 (≈ 17.4 µM) | 16 (≈ 17.4 µM) | 16 (≈ 17.4 µM) | 4 (≈ 4.34 µM) | 2 (≈ 2.17 µM)
6 | CC[C@H]1OC(=O)[C@H](C)[C@@H](O[C@H]2C[C@@](C)(OC)[C@@H](O[C@@H]3O[C@H](C)[C@@H](OCc4ccccc4)[C@H](N(C)C)[C@H]3O)[C@H](C)O2)[C@H](C)[C@@H](O[C@@H]2O[C@H](C)C[C@H](N(C)C)[C@H]2O)[C@@](C)(OC)C[C@@H](C)C(=O)[C@H](C)[C@H]2OC(=O)O[C@@]21C | > 32 | 2 (≈ 1.93 µM) | 4 (≈ 3.86 µM) | 16 (≈ 15.4 µM) | 2 (≈ 1.93 µM) | 16 (≈ 15.4 µM) | 16 (≈ 15.4 µM) | 1 (≈ 0.964 µM) | > 32 | 16 (≈ 15.4 µM) | 32 (≈ 30.8 µM) | 16 (≈ 15.4 µM) | 32 (≈ 30.8 µM) | 32 (≈ 30.8 µM) | > 32 | > 32 | 2 (≈ 1.93 µM)
7 | CC[C@H]1OC(=O)[C@H](C)[C@@H](O[C@H]2C[C@@](C)(OC)[C@@H](O[C@@H]3O[C@H](C)[C@@H](O)[C@H](N(C)C)[C@H]3OC(=O)c3ccccc3)[C@H](C)O2)[C@H](C)[C@@H](O[C@@H]2O[C@H](C)C[C@H](N(C)C)[C@H]2O)[C@@](C)(OC)C[C@@H](C)C(=O)[C@H](C)[C@H]2OC(=O)O[C@@]21C | 32 (≈ 30.4 µM) | 1 (≈ 0.951 µM) | 2 (≈ 1.9 µM) | 4 (≈ 3.8 µM) | 1 (≈ 0.951 µM) | 2 (≈ 1.9 µM) | 2 (≈ 1.9 µM) | 2 (≈ 1.9 µM) | > 32 | ≤ 1 | 32 (≈ 30.4 µM) | 2 (≈ 1.9 µM) | 32 (≈ 30.4 µM) | 16 (≈ 15.2 µM) | 2 (≈ 1.9 µM) | 8 (≈ 7.61 µM) | 1 (≈ 0.951 µM)
8 | CC[C@H]1OC(=O)[C@H](C)[C@@H](O[C@H]2C[C@@](C)(OC)[C@@H](O[C@@H]3O[C@H](C)[C@@H](O)[C@H](N(C)C)[C@H]3O)[C@H](C)O2)[C@H](C)[C@@H](O[C@@H]2O[C@H](C)C[C@H](N(C)C)[C@H]2O)[C@@](C)(OC)C[C@@H](C)C(=O)[C@H](C)[C@H]2OC(=O)O[C@@]21C | 16 (≈ 16.9 µM) | 2 (≈ 2.11 µM) | 2 (≈ 2.11 µM) | 16 (≈ 16.9 µM) | 1 (≈ 1.06 µM) | 16 (≈ 16.9 µM) | 16 (≈ 16.9 µM) | 1 (≈ 1.06 µM) | > 32 | 16 (≈ 16.9 µM) | 16 (≈ 16.9 µM) | 32 (≈ 33.8 µM) | 16 (≈ 16.9 µM) | 4 (≈ 4.22 µM) | 32 (≈ 33.8 µM) | 32 (≈ 33.8 µM) | 2 (≈ 2.11 µM)
9 | CC[C@H]1OC(=O)[C@H](C)[C@@H](O[C@H]2C[C@@](C)(OC)[C@@H](O[C@@H]3O[C@H](C)[C@@H](O)[C@H](N(C)C)[C@H]3OC(=O)c3ccccc3)[C@H](C)O2)[C@H](C)[C@@H](O[C@@H]2O[C@H](C)C[C@H](N(C)C)[C@H]2O)[C@@](C)(OC)C[C@@H](C)C(=O)/C(C)=C/[C@]1(C)O | > 32 | 1 (≈ 0.993 µM) | > 32 | > 32 | 16 (≈ 15.9 µM) | 32 (≈ 31.8 µM) | > 32 | > 32 | > 32 | 32 (≈ 31.8 µM) | > 32 | > 32 | > 32 | > 32 | 32 (≈ 31.8 µM) | > 32 | 1 (≈ 0.993 µM)
10 | CC[C@H]1OC(=O)[C@H](C)[C@@H](O[C@H]2C[C@@](C)(OC)[C@@H](O)[C@H](C)O2)[C@H](C)[C@@H](O[C@@H]2O[C@H](C)C[C@H](N(C)C)[C@H]2O)[C@](C)(OC)C[C@@H](C)C(=O)[C@H](C)[C@@H](O)[C@]1(C)O [CLARITHROMYCIN] | 4 (≈ 5.35 µM) | 1 (≈ 1.34 µM) | 1 (≈ 1.34 µM) | 8 (≈ 10.7 µM) | 1 (≈ 1.34 µM) | ≤ 1 | ≤ 1 | 1 (≈ 1.34 µM) | > 32 | 4 (≈ 5.35 µM) | > 32 | 4 (≈ 5.35 µM) | > 32 | 2 (≈ 2.67 µM) | ≤ 1 | 32 (≈ 42.8 µM) | ≤ 1
11 | CC[C@H]1OC(=O)[C@H](C)C(=O)[C@H](C)[C@@H](O[C@@H]2O[C@H](C)C[C@H](N(C)C)[C@H]2O)[C@](C)(OC)C[C@@H](C)C(=O)[C@H](C)[C@H]2N(CCCCn3cnc(-c4cccnc4)c3)C(=O)O[C@]12C [TELITHROMYCIN] | 2 (≈ 2.46 µM) | ≤ 2 | ≤ 2 | ≤ 2 | ≤ 2 | ≤ 2 | ≤ 2 | ≤ 2 | > 64 | ≤ 2 | ≤ 2 | ≤ 2 | ≤ 2 | ≤ 2 | ≤ 2 | ≤ 2 | ≤ 2
